Data reported in ChEMBL document CHEMBL1649139, “A novel gene, erm(41), confers inducible macrolide resistance to clinical isolates of Mycobacterium abscessus but is absent from Mycobacterium chelonae” (2009).
In brackets after ≈: the same amount, converted by molar mass.

Tests used:
Type in all cases: functional
[1] = tested on: Mycobacteroides abscessus; assay: Antimicrobial activity against Mycobacterium abscessus isolate MC1082 at day 3 preincubated with 0.1 ug/ml erythromycin for 3 days by broth microdilution method
Summary of the method: (§1)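 Clarithromycin MIC by CLSI-conforming broth microdilution. Before testing, cultures were preincubated for 3 days, either in medium alone or in clarithromycin or erythromycin (tested range 0.01–1 μg/ml). Preincubation ran for at least two generations, judged by turbidity increase. Plates were read on day 3 and on extended incubation at days 5 to 14.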

[2] = tested on: Mycobacteroides abscessus; assay: Antimicrobial activity against Mycobacterium abscessus isolate MC723 at day 7 preincubated with 0.1 ug/ml for 3 days by broth microdilution method
Summary of the method: (§2)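 Clarithromycin MIC by broth microdilution following CLSI guidelines. Before testing, organisms were preincubated for 3 days in medium alone or in clarithromycin or erythromycin (0.01–1 μg/ml), long enough for at least two generations judged by turbidity increase. MICs were read on day 3 and again on extended incubation out to day 14.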

[3] = tested on: Mycobacteroides abscessus; assay: Antimicrobial activity against Mycobacterium abscessus isolate MC958 on day 14 by broth microdilution method; conditions: isolate MC958, 336 h
[4] = tested on: Mycolicibacterium smegmatis; assay: Antimicrobial activity against Mycobacterium smegmatis transformed with erm allele Mycobacterium abscessus isolate MC879 preincubated with 2 ug/ml erythromycin for 20 to 24 hrs by broth microdilution method
[5] = tested on: Mycobacteroides abscessus; assay: Antimicrobial activity against Mycobacterium abscessus isolate MC879 at day 14 preincubated with 0.1 ug/ml for 3 days by broth microdilution method
Summary of the method: (§3)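 To test inducible resistance, cultures were preincubated for 3 days in clarithromycin or erythromycin, within 0.01–1 μg/ml. The period was set so cultures passed at least two generations, judged by turbidity increase. Clarithromycin MIC was then determined by CLSI-conforming broth microdilution and read on the stated day, from day 3 up to 14.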

[6] = tested on: Mycobacteroides abscessus; assay: Antimicrobial activity against Mycobacterium abscessus isolate MC879-2 at day 5 preincubated with 0.1 ug/ml erythromycin for 3 days by broth microdilution method
[7] = tested on: Mycobacteroides abscessus; assay: Antimicrobial activity against Mycobacterium abscessus isolate MAB30 at day 14 preincubated with 0.1 ug/ml for 3 days by broth microdilution method; summary of the method: as §1
[8] = tested on: Mycolicibacterium smegmatis; assay: Antimicrobial activity against Mycobacterium smegmatis transformed with erm allele Mycobacterium abscessus isolate MC1028 by broth microdilution method
[9] = tested on: Mycolicibacterium smegmatis; assay: Antimicrobial activity against Mycobacterium smegmatis transformed with erm allele Mycobacterium abscessus isolate MC719 by broth microdilution method
[10] = tested on: Mycobacteroides abscessus; assay: Antimicrobial activity against Mycobacterium abscessus isolate MC1448 at day 5 preincubated with 0.1 ug/ml erythromycin for 3 days by broth microdilution method; summary of the method: as §2
[11] = tested on: Mycobacteroides abscessus; assay: Antimicrobial activity against Mycobacterium abscessus isolate MC958 on day 4 by broth microdilution method; conditions: isolate MC958, 96 h
[12] = tested on: Mycobacteroides abscessus; assay: Antimicrobial activity against Mycobacterium abscessus isolate MC879 at day 3 preincubated with 0.1 ug/ml erythromycin for 3 days by broth microdilution method; summary of the method: as §3
[13] = tested on: Mycobacteroides abscessus; assay: Antimicrobial activity against Mycobacterium abscessus isolate MC1082 at day 7 preincubated with 0.1 ug/ml erythromycin for 3 days by broth microdilution method; summary of the method: as §1
[14] = tested on: Mycobacteroides abscessus; assay: Antimicrobial activity against Mycobacterium abscessus isolate MC1028 at day 7 by broth microdilution method; conditions: isolate MC1028, 168 h; summary of the method: as §1
[15] = tested on: Mycobacteroides abscessus; assay: Antimicrobial activity against Mycobacterium abscessus isolate MC719 at day 5 preincubated with 0.1 ug/ml erythromycin for 3 days by broth microdilution method
Summary of the method: (§4)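 Clinical M. abscessus isolates were preincubated for 3 days, either in medium alone or in clarithromycin or erythromycin at 0.01 to 1 μg/ml, allowing at least two generations of growth judged by turbidity. The clarithromycin MIC was then determined by CLSI-conforming broth microdilution, with plates read on day 3 and on extended incubation (days 5 to 14).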

[16] = tested on: Mycobacteroides abscessus; assay: Antimicrobial activity against Mycobacterium abscessus isolate MC958 at day 5 preincubated with 0.1 ug/ml erythromycin for 3 days by broth microdilution method; summary of the method: as §4
[17] = tested on: Mycobacteroides abscessus; assay: Antimicrobial activity against Mycobacterium abscessus isolate MC879 at day 5 preincubated with 0.1 ug/ml for 3 days by broth microdilution method; summary of the method: as §3
[18] = tested on: Mycobacteroides abscessus; assay: Antimicrobial activity against Mycobacterium abscessus isolate MC720 at day 7 preincubated with 0.1 ug/ml erythromycin for 3 days by broth microdilution method; summary of the method: as §2
[19] = tested on: Mycobacteroides abscessus; assay: Antimicrobial activity against Mycobacterium abscessus isolate MC1448 at day 3 by broth microdilution method; conditions: isolate MC1448, 72 h; summary of the method: as §1
[20] = tested on: Mycobacteroides abscessus; assay: Antimicrobial activity against Mycobacterium abscessus isolate MC879-2 at day 9 by broth microdilution method; conditions: isolate MC879-2, 216 h
[21] = tested on: Mycobacteroides abscessus; assay: Antimicrobial activity against Mycobacterium abscessus isolate MC879 at day 14 preincubated with 0.1 ug/ml erythromycin for 3 days by broth microdilution method; summary of the method: as §3
[22] = tested on: Mycobacteroides abscessus; assay: Antimicrobial activity against Mycobacterium abscessus isolate MC720 at day 7 preincubated with 0.1 ug/ml for 3 days by broth microdilution method; summary of the method: as §2
[23] = tested on: Mycobacteroides abscessus; assay: Antimicrobial activity against Mycobacterium abscessus isolate MC723 at day 5 preincubated with 0.1 ug/ml erythromycin for 3 days by broth microdilution method; summary of the method: as §4
[24] = tested on: Mycobacteroides abscessus; assay: Antimicrobial activity against Mycobacterium abscessus isolate MC1082 at day 9 preincubated with 0.1 ug/ml for 3 days by broth microdilution method; summary of the method: as §1
[25] = tested on: Mycobacteroides abscessus; assay: Antimicrobial activity against Mycobacterium abscessus isolate MC1082 at day 3 by broth microdilution method; conditions: isolate MC1082, 72 h; summary of the method: as §1
[26] = tested on: Mycobacteroides abscessus; assay: Antimicrobial activity against Mycobacterium abscessus isolate MC1448 at day 7 by broth microdilution method; conditions: isolate MC1448, 168 h; summary of the method: as §2
[27] = tested on: Mycobacteroides abscessus; assay: Antimicrobial activity against Mycobacterium abscessus isolate MC724 at day 9 preincubated with 0.1 ug/ml erythromycin for 3 days by broth microdilution method; summary of the method: as §3
[28] = tested on: Mycobacteroides abscessus; assay: Antimicrobial activity against Mycobacterium abscessus isolate MC1448 at day 14 by broth microdilution method; conditions: isolate MC1448, 336 h; summary of the method: as §1
[29] = tested on: Mycobacteroides abscessus; assay: Antimicrobial activity against Mycobacterium abscessus isolate MC1028 at day 3 preincubated with 0.1 ug/ml erythromycin for 3 days by broth microdilution method; summary of the method: as §1
[30] = tested on: Mycobacteroides abscessus; assay: Antimicrobial activity against Mycobacterium abscessus isolate MC879 at day 5 preincubated with 0.1 ug/ml erythromycin for 3 days by broth microdilution method; summary of the method: as §4
[31] = tested on: Mycobacteroides abscessus; assay: Antimicrobial activity against Mycobacterium abscessus isolate MC720 at day 5 by broth microdilution method; conditions: isolate MC720, 120 h; summary of the method: as §2
[32] = tested on: Mycobacteroides abscessus; assay: Antimicrobial activity against Mycobacterium abscessus isolate MC724 at day 5 by broth microdilution method; conditions: isolate MC724, 120 h
Summary of the method: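 Clarithromycin MIC by broth microdilution following CLSI guidelines. Organisms were preincubated […], for 3 days before the assay. This allowed at least two generations, judged by the rise in turbidity. The MIC was read at the stated day, with incubation extended from day 3 to as long as 14 days.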

[33] = tested on: Mycobacteroides abscessus; assay: Antimicrobial activity against Mycobacterium abscessus isolate MC720 at day 9 preincubated with 0.1 ug/ml for 3 days by broth microdilution method; summary of the method: as §2
[34] = tested on: Mycobacteroides abscessus; assay: Antimicrobial activity against Mycobacterium abscessus isolate MC724 at day 14 by broth microdilution method; conditions: isolate MC724, 336 h; summary of the method: as §2
[35] = tested on: Mycobacteroides abscessus; assay: Antimicrobial activity against Mycobacterium abscessus isolate MAB30 at day 5 by broth microdilution method; conditions: isolate MAB30, 120 h; summary of the method: as §1
[36] = tested on: Mycobacteroides abscessus; assay: Antimicrobial activity against Mycobacterium abscessus isolate MC719 at day 3 by broth microdilution method; conditions: isolate MC719, 72 h; summary of the method: as §2

For `CC[C@H]1OC(=O)[C@H](C)[C@@H](O[C@H]2C[C@@](C)(OC)[C@@H](O)[C@H](C)O2)[C@H](C)[C@@H](O[C@@H]2O[C@H](C)C[C@H](N(C)C)[C@H]2O)[C@](C)(OC)C[C@@H](C)C(=O)[C@H](C)[C@@H](O)[C@]1(C)O` [CLARITHROMYCIN], the MIC [1] was ≤ 0.5 µg/mL, the MIC [2] was > 32 µg/mL and the MIC [3] was 32 µg/mL (≈ 42.8 µM). For the same molecule, the MIC [4] was 16 µg/mL, the MIC [5] was > 32 µg/mL and the MIC [6] was > 32 µg/mL. For the same molecule, the MIC [7] was ≤ 0.5 µg/mL, the MIC [8] was ≤ 0.5 µg/mL and the MIC [9] was 2 µg/mL (≈ 2.67 µM). For the same molecule, the MIC [10] was > 32 µg/mL, the MIC [11] was ≤ 2 µg/mL and the MIC [12] was ≤ 0.5 µg/mL. For the same molecule, the MIC [13] was ≤ 0.5 µg/mL, the MIC [14] was ≤ 0.5 µg/mL and the MIC [15] was 4 µg/mL. The MIC [16] was 4 µg/mL, the MIC [17] was 4 µg/mL (≈ 5.35 µM) and the MIC [18] was > 32 µg/mL. The MIC [19] was > 32 µg/mL, the MIC [20] was > 32 µg/mL and the MIC [21] was > 32 µg/mL. For the same molecule, the MIC [22] was > 32 µg/mL, the MIC [23] was 4 µg/mL and the MIC [24] was ≤ 0.5 µg/mL. The MIC [25] was ≤ 0.5 µg/mL, the MIC [26] was > 32 µg/mL and the MIC [27] was > 32 µg/mL. The MIC [28] was > 32 µg/mL, the MIC [29] was ≤ 0.5 µg/mL and the MIC [30] was 4 µg/mL. The MIC [31] was 1 µg/mL (≈ 1.34 µM), the MIC [32] was 1 µg/mL (≈ 1.34 µM) and the MIC [33] was > 32 µg/mL. For the same molecule, the MIC [34] was > 32 µg/mL, the MIC [35] was ≤ 0.5 µg/mL and the MIC [36] was ≤ 0.5 µg/mL.
